ChEMBL document CHEMBL5303300, “EUbOPEN Chemogenomics Library - Multiplex” (2023)
“And” between values parts separate entries of the source, which are not always exact repeats. Equal entries are not always repeated.

How the values were obtained:
Fibroblast = assay: Multiplex assay against human fibroblast; format: toxicity, cell-based; settings: number of replicates 2
Procedure, shortened: (§1)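 Cells were classed with CellPathfinder machine-learning gating, first as Hoechst high-intensity objects or normal cells, then (normal cells) as healthy, pyknosed or fragmented nuclei, and finally (pyknosed cells) as mitotic or apoptotic. Staining of live cells at seeding used Hoechst33342, BioTracker Green Microtubule Cytoskeleton Dye, MitoTracker Red and Annexin V Alexa Fluor 680, with imaging on a CQ1 microscope at 37°C and 5% CO2 after compound addition. Tubulin, mitochondrial-mass and membrane-permeability phenotypes are per cents of healthy-nucleus cells.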

HEK-293T = assay: Multiplex assay against HEK293T; format: toxicity, cell-based; settings: human, number of replicates 2; procedure, shortened: as §1
[1] = 12 h, 1 µM, compound concentration 1 uM
[2] = 12 h, 10 µM, compound concentration 10 uM
[3] = 24 h, 1 µM, compound concentration 1 uM
[4] = 24 h, 10 µM, compound concentration 10 uM
[5] = 48 h, 1 µM, compound concentration 1 uM
[6] = 48 h, 10 µM, compound concentration 10 uM

COc1cc(OC)cc(-c2cc3cnc(N)nc3nc2NC(=O)NC(C)(C)C)c1
Population Apoptotic (%) (Fibroblast; [1]): 28% and 48% and 41% and 34% | Population Fragmented Nuclei (%) (Fibroblast; [1]): 10% and 16% and 6% and 8% | Population Healthy Nuclei (%) (Fibroblast; [1]): 72% and 62% and 76% and 70% | Population Hoechst High Intensity Objects (%) (Fibroblast; [1]): 0% and 11% | Population Membrane Permeable-Phenotype (%) (Fibroblast; [1]): 7% and 6% and 5% | Population Mitochondria Different-Phenotype (%) (Fibroblast; [1]): 2% and 0% | Population Mitotic Cells (%) (Fibroblast; [1]): 71% and 51% and 58% and 65% | Population Normal (%) (Fibroblast; [1]): 100% and 88% | Population Pyknosed Nuclei (%) (Fibroblast; [1]): 17% and 20% and 16% | Population Tubulin-Different-Phenotype (%) (Fibroblast; [1]): 18% and 11% and 9% and 8% | Total Cell Count (Fibroblast; [1]): 258 and 266 and 187 and 224 | Population Apoptotic (%) (Fibroblast; [2]): 50% and 26% and 38% and 34% | Population Fragmented Nuclei (%) (Fibroblast; [2]): 8% and 9% and 14% and 12% | Population Healthy Nuclei (%) (Fibroblast; [2]): 60% and 67% and 71% and 66% | Population Hoechst High Intensity Objects (%) (Fibroblast; [2]): 0% | Population Membrane Permeable-Phenotype (%) (Fibroblast; [2]): 4% and 5% | Population Mitochondria Different-Phenotype (%) (Fibroblast; [2]): 0% and 1% | Population Mitotic Cells (%) (Fibroblast; [2]): 50% and 73% and 61% and 65% | Population Normal (%) (Fibroblast; [2]): 100% and 99% | Population Pyknosed Nuclei (%) (Fibroblast; [2]): 23% [middle of 4 runs] | Total Cell Count (Fibroblast; [2]): 176 and 182 and 232 and 229 | Population Apoptotic (%) (Fibroblast; [3]): 54% and 53% and 55% | Population Fragmented Nuclei (%) (Fibroblast; [3]): 8% and 21% and 10% | Population Healthy Nuclei (%) (Fibroblast; [3]): 74% and 57% and 71% and 65% | Population Hoechst High Intensity Objects (%) (Fibroblast; [3]): 0% and 13% | Population Membrane Permeable-Phenotype (%) (Fibroblast; [3]): 4% and 6% and 5% | Population Mitochondria Different-Phenotype (%) (Fibroblast; [3]): 0% and 1% | Population Mitotic Cells (%) (Fibroblast; [3]): 45% and 46% and 44% | Population Normal (%) (Fibroblast; [3]): 99% and 86% and 100% | Population Pyknosed Nuclei (%) (Fibroblast; [3]): 17% and 21% and 24% | Population Tubulin-Different-Phenotype (%) (Fibroblast; [3]): 12% [middle of 4 runs] | Total Cell Count (Fibroblast; [3]): 260 and 192 and 201 | Population Apoptotic (%) (Fibroblast; [4]): 57% and 48% and 65% and 58% | Population Fragmented Nuclei (%) (Fibroblast; [4]): 11% and 13% and 16% and 18% | Population Healthy Nuclei (%) (Fibroblast; [4]): 63% and 67% and 70% and 66% | Population Hoechst High Intensity Objects (%) (Fibroblast; [4]): 0% | Population Membrane Permeable-Phenotype (%) (Fibroblast; [4]): 5% and 1% and 4% | Population Mitochondria Different-Phenotype (%) (Fibroblast; [4]): 0% and 1% | Population Mitotic Cells (%) (Fibroblast; [4]): 42% and 51% and 34% and 41% | Population Normal (%) (Fibroblast; [4]): 100% and 99% | Population Pyknosed Nuclei (%) (Fibroblast; [4]): 25% and 18% and 13% and 15% | Total Cell Count (Fibroblast; [4]): 187 and 175 and 231 and 236 | Population Apoptotic (%) (Fibroblast; [5]): 70% and 65% and 60% and 68% | Population Fragmented Nuclei (%) (Fibroblast; [5]): 10% and 18% and 12% and 15% | Population Healthy Nuclei (%) (Fibroblast; [5]): 75% and 63% and 65% | Population Hoechst High Intensity Objects (%) (Fibroblast; [5]): 0% and 18% | Population Membrane Permeable-Phenotype (%) (Fibroblast; [5]): 2% and 10% and 8% and 6% | Population Mitochondria Different-Phenotype (%) (Fibroblast; [5]): 0% | Population Mitotic Cells (%) (Fibroblast; [5]): 29% and 34% and 40% and 31% | Population Normal (%) (Fibroblast; [5]): 100% and 81% | Population Pyknosed Nuclei (%) (Fibroblast; [5]): 13% and 17% and 12% and 19% | Population Tubulin-Different-Phenotype (%) (Fibroblast; [5]): 7% and 10% and 9% and 6% | Total Cell Count (Fibroblast; [5]): 266 and 238 and 205 and 226 | Population Apoptotic (%) (Fibroblast; [6]): 74% and 66% and 75% and 69% | Population Fragmented Nuclei (%) (Fibroblast; [6]): 13% and 10% and 16% and 18% | Population Healthy Nuclei (%) (Fibroblast; [6]): 65% and 67% and 71% and 69% | Population Hoechst High Intensity Objects (%) (Fibroblast; [6]): 0% | Population Membrane Permeable-Phenotype (%) (Fibroblast; [6]): 8% and 0% and 5% and 4% | Population Mitochondria Different-Phenotype (%) (Fibroblast; [6]): 1% and 0% | Population Mitotic Cells (%) (Fibroblast; [6]): 25% and 33% and 24% and 30% | Population Normal (%) (Fibroblast; [6]): 100% | Population Pyknosed Nuclei (%) (Fibroblast; [6]): 20% and 22% and 12% | Total Cell Count (Fibroblast; [6]): 190 and 176 and 237 and 215 | Population Apoptotic (%) (HEK-293T; [1]): 61% and 63% and 50% and 43% | Population Fragmented Nuclei (%) (HEK-293T; [1]): 7% and 3% and 2% and 4% | Population Healthy Nuclei (%) (HEK-293T; [1]): 77% and 80% and 85% and 83% | Population Hoechst High Intensity Objects (%) (HEK-293T; [1]): 9% and 11% and 10% | Population Membrane Permeable-Phenotype (%) (HEK-293T; [1]): 6% and 2% and 3% and 1% | Population Mitochondria Different-Phenotype (%) (HEK-293T; [1]): 15% and 13% and 18% and 20% | Population Mitotic Cells (%) (HEK-293T; [1]): 38% and 36% and 50% and 56% | Population Normal (%) (HEK-293T; [1]): 90% and 88% and 89% | Population Pyknosed Nuclei (%) (HEK-293T; [1]): 15% and 16% and 11% | Population Tubulin-Different-Phenotype (%) (HEK-293T; [1]): 55% and 48% and 54% and 53% | Total Cell Count (HEK-293T; [1]): 713 and 595 and 582 and 616 | Population Apoptotic (%) (HEK-293T; [2]): 52% and 55% and 50% and 64% | Population Fragmented Nuclei (%) (HEK-293T; [2]): 2% and 3% and 7% and 5% | Population Healthy Nuclei (%) (HEK-293T; [2]): 82% and 86% and 79% and 81% | Population Hoechst High Intensity Objects (%) (HEK-293T; [2]): 4% and 7% and 12% and 10% | Population Membrane Permeable-Phenotype (%) (HEK-293T; [2]): 1% and 2% | Population Mitochondria Different-Phenotype (%) (HEK-293T; [2]): 25% and 15% and 17% and 19% | Population Mitotic Cells (%) (HEK-293T; [2]): 47% and 44% and 49% and 35% | Population Normal (%) (HEK-293T; [2]): 95% and 92% and 87% and 89% | Population Pyknosed Nuclei (%) (HEK-293T; [2]): 14% and 10% and 12% | Population Tubulin-Different-Phenotype (%) (HEK-293T; [2]): 54% and 47% and 72% and 63% | Total Cell Count (HEK-293T; [2]): 524 and 626 and 917 and 726 | Population Apoptotic (%) (HEK-293T; [3]): 46% and 54% and 51% and 53% | Population Fragmented Nuclei (%) (HEK-293T; [3]): 10% and 7% and 8% | Population Healthy Nuclei (%) (HEK-293T; [3]): 76% and 78% and 82% and 80% | Population Hoechst High Intensity Objects (%) (HEK-293T; [3]): 10% and 8% | Population Membrane Permeable-Phenotype (%) (HEK-293T; [3]): 3% and 1% and 2%
